Test results published in ChEMBL document CHEMBL1821590, “Novel dihydropyrimidines and its pyrazole derivatives: synthesis and pharmacological screening” (Eur J Med Chem, 2011).
Converted amounts (≈) assume the structure as drawn.

Legend:
Assay type in all cases: functional
[1] = Antioxidant activity assessed as nitric oxide radical scavenging activity after 150 mins
Procedure, shortened: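 10 mM sodium nitroprusside (4 mL), PBS pH 7.4 (1 mL) and sample or ascorbic acid in DMSO (1 mL, 12.5–100 µg/mL), incubated 150 min at 25 °C. Nitrite detected with sulphanilic acid (5 min) then naphthylethylenediamine (30 min, diffused light). Read at […]. Triplicate. % inhibition = [1 − (Vt/Vc)] × 100. IC50 derived from it.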

[2] = Antioxidant activity assessed as hydrogen peroxide scavenging activity after 10 mins
Procedure, shortened: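 H2O2 (20 mM) in PBS pH 7.4. 1 mL of sample or ascorbic acid in methanol (12.5–100 µg/mL) added to 2 mL H2O2 solution. A230 read after 10 min. % inhibition = [1 − (Vt/Vc)] × 100. Triplicate, averaged. IC50 derived from % inhibition across concentrations.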

[3] = Antioxidant activity assessed as inhibition of lipid peroxidation using egg lecithin liposomes incubated for 1 hr
Procedure, shortened: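 Egg lecithin (3 mg/mL, phosphate buffer pH 7.4) sonicated 10 min to form liposomes. Sample or ascorbic acid (12.5–100 µg/mL) added. Peroxidation induced with FeCl3 and L-ascorbic acid, 1 h at 37 °C. Stopped with HCl/TCA/TBA/BHA, boiled 15 min, centrifuged, supernatant read at 532 nm. Triplicate. % inhibition vs control. IC50 derived.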

[4] = Antioxidant activity assessed as potassium ferricyanide ion reducing power after 20 mins
Procedure, shortened: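 Oyaizu method. Samples or ascorbic acid in DMF (12.5–100 µg/mL) mixed with 0.2 M phosphate buffer pH 6.6 and 1% potassium ferricyanide, 20 min at 50 °C. 10% TCA added, centrifuged. Supernatant mixed with water and 0.1% FeCl3, read at 700 nm. % = [(Vt/Vc) − 1] × 100. IC50 derived.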

[5] = Antiinflammatory activity assessed as inhibition of albumin denaturation at 100 ug/ml by UV-visible spectrophotometry
Procedure, shortened: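 Compounds dissolved in minimal DMF, diluted in PBS pH 7.4 (final DMF <2.5%). 1 mL test solution (100 µg/mL) plus 1 mL 1% albumin in PBS, 15 min at 27 ± 1 °C, then heated 10 min at 60 ± 1 °C. After cooling, turbidity read at 660 nm. % inhibition = [(Vt/Vc) − 1] × 100 against a no-drug control. Triplicate, averaged. Diclofenac standard.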

[6] = tested on: Metaphire posthuma; test: Anthelmintic activity against Pheretima posthuma assessed as time taken for complete parasite paralysis at 0.1% w/v
Procedure, shortened: (§1)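 Earthworms (Pheretima posthuma) exposed to test solutions at 0.1, 0.2 and 0.5% w/v; time in minutes to complete paralysis (worms motionless) recorded. Albendazole as standard. Mean of three determinations ± S.D.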

[7] = tested on: Metaphire posthuma; test: Anthelmintic activity against Pheretima posthuma assessed as time taken for complete parasite paralysis at 0.2% w/v; procedure, shortened: as §1
[8] = tested on: Metaphire posthuma; test: Anthelmintic activity against Pheretima posthuma assessed as time taken for complete parasite paralysis at 0.5% w/v; procedure, shortened: as §1
[9] = tested on: Metaphire posthuma; test: Anthelmintic activity against Pheretima posthuma assessed as time taken for parasite death at 0.1% w/v
Procedure, shortened: (§2)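 Earthworms (Pheretima posthuma, spelled Perituma posthuma in text) exposed to test compounds at 0.1, 0.2 and 0.5% w/v. Albendazole served as standard, with an untreated control. Paralysis was recorded as the time until worms became motionless, then time to death was recorded, in minutes. Each value is the mean of three determinations with S.D.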

[10] = tested on: Metaphire posthuma; test: Anthelmintic activity against Pheretima posthuma assessed as time taken for parasite death at 0.2% w/v; procedure, shortened: as §2
[11] = tested on: Metaphire posthuma; test: Anthelmintic activity against Pheretima posthuma assessed as time taken for parasite death at 0.5% w/v; procedure, shortened: as §2
[12] = tested on: Escherichia coli; test: Antimicrobial activity against Escherichia coli at 25 ug/ml by agar plate diffusion technique; settings: read-out: IZ
Procedure, shortened: (§3)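 Agar plate diffusion against E. coli, P. aeruginosa, S. aureus and B. subtilis, with compounds at 25, 50 and 100 µg/mL. Streptomycin as standard.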

[13] = tested on: Escherichia coli; test: Antimicrobial activity against Escherichia coli at 50 ug/ml by agar plate diffusion technique; settings: read-out: IZ; procedure, shortened: as §3
[14] = tested on: Escherichia coli; test: Antimicrobial activity against Escherichia coli at 100 ug/ml by agar plate diffusion technique; settings: read-out: IZ; procedure, shortened: as §3
[15] = tested on: Pseudomonas aeruginosa; test: Antimicrobial activity against Pseudomonas aeruginosa at 25 ug/ml by agar plate diffusion technique; settings: read-out: IZ; procedure, shortened: as §3
[16] = tested on: Pseudomonas aeruginosa; test: Antimicrobial activity against Pseudomonas aeruginosa at 50 ug/ml by agar plate diffusion technique; settings: read-out: IZ; procedure, shortened: as §3
[17] = tested on: Pseudomonas aeruginosa; test: Antimicrobial activity against Pseudomonas aeruginosa at 100 ug/ml by agar plate diffusion technique; settings: read-out: IZ; procedure, shortened: as §3
[18] = tested on: Bacillus subtilis; test: Antimicrobial activity against Bacillus subtilis at 25 ug/ml by agar plate diffusion technique; settings: read-out: IZ; procedure, shortened: as §3
[19] = tested on: Bacillus subtilis; test: Antimicrobial activity against Bacillus subtilis at 50 ug/ml by agar plate diffusion technique; settings: read-out: IZ; procedure, shortened: as §3
[20] = tested on: Bacillus subtilis; test: Antimicrobial activity against Bacillus subtilis at 100 ug/ml by agar plate diffusion technique; settings: read-out: IZ; procedure, shortened: as §3
[21] = tested on: Staphylococcus aureus; test: Antimicrobial activity against Staphylococcus aureus at 25 ug/ml by agar plate diffusion technique; settings: read-out: IZ; procedure, shortened: as §3
[22] = tested on: Staphylococcus aureus; test: Antimicrobial activity against Staphylococcus aureus at 50 ug/ml by agar plate diffusion technique; settings: read-out: IZ; procedure, shortened: as §3
[23] = tested on: Staphylococcus aureus; test: Antimicrobial activity against Staphylococcus aureus at 100 ug/ml by agar plate diffusion technique; settings: read-out: IZ; procedure, shortened: as §3
[24] = tested on: Candida albicans; test: Antimicrobial activity against Candida albicans at 25 ug/ml by paper disc method; settings: read-out: IZ
Procedure, shortened: (§4)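 Paper disc method against A. niger and C. albicans, with compounds at 25, 50 and 100 µg/mL. Amphotericin-B as standard.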

[25] = tested on: Candida albicans; test: Antimicrobial activity against Candida albicans at 50 ug/ml by paper disc method; settings: read-out: IZ; procedure, shortened: as §4
[26] = tested on: Candida albicans; test: Antimicrobial activity against Candida albicans at 100 ug/ml by paper disc method; settings: read-out: IZ; procedure, shortened: as §4
[27] = tested on: Aspergillus niger; test: Antimicrobial activity against Aspergillus niger at 25 ug/ml by paper disc method; settings: read-out: IZ; procedure, shortened: as §4
[28] = tested on: Aspergillus niger; test: Antimicrobial activity against Aspergillus niger at 50 ug/ml by paper disc method; settings: read-out: IZ; procedure, shortened: as §4
[29] = tested on: Aspergillus niger; test: Antimicrobial activity against Aspergillus niger at 100 ug/ml by paper disc method; settings: read-out: IZ; procedure, shortened: as §4

| SMILES | IC50 [1] | IC50 [2] | IC50 [3] | IC50 [4] | inhibition [5] | Time [6] | Time [7] | Time [8] | Time [9] | Time [10] | Time [11] | zone of inhibition at 25 µg/mL [12] | zone of inhibition at 50 µg/mL [13] | zone of inhibition at 100 µg/mL [14] | zone of inhibition at 25 µg/mL [15] | zone of inhibition at 50 µg/mL [16] | zone of inhibition at 100 µg/mL [17] | zone of inhibition at 25 µg/mL [18] | zone of inhibition at 50 µg/mL [19] | zone of inhibition at 100 µg/mL [20] | further results |
| --- | --- | --- | --- | --- | --- | --- | --- | --- | --- | --- | --- | --- | --- | --- | --- | --- | --- | --- | --- | --- | --- |
| CCOC(=O)c1cnn(-c2nc(-c3ccc(OC)cc3)c(C#N)c(=O)n2C)c1N | 79 µg/mL (≈ 200 µM) | 74 µg/mL (≈ 188 µM) | 68 µg/mL (≈ 172 µM) | 59 µg/mL (≈ 150 µM) | 13.6% | 52.09 min | 49.46 min | 45.02 min | 67.41 min | 63.37 min | 57.93 min | 10.5 mm | 14.7 mm | 17.4 mm | 8.21 mm | 10.2 mm | 16.1 mm | 10.2 mm | 14 mm | 18.1 mm | zone of inhibition at 25 µg/mL [21]: 10.1 mm; zone of inhibition at 50 µg/mL [22]: 15.1 mm; zone of inhibition at 100 µg/mL [23]: 18.6 mm; zone of inhibition at 25 µg/mL [24]: 9.62 mm; zone of inhibition at 50 µg/mL [25]: 12.6 mm; zone of inhibition at 100 µg/mL [26]: 19.8 mm; zone of inhibition at 25 µg/mL [27]: 11.6 mm; zone of inhibition at 50 µg/mL [28]: 13 mm; zone of inhibition at 100 µg/mL [29]: 20.7 mm |
| Cn1c(NN)nc(-c2ccccc2Cl)c(C#N)c1=O | 62 µg/mL (≈ 225 µM) | 46 µg/mL (≈ 167 µM) | 57 µg/mL (≈ 207 µM) | 58 µg/mL (≈ 210 µM) | 53.5% | 50.65 min | 52.38 min | 45.38 min | 67.33 min | 66.37 min | 60.86 min | 9.26 mm | 10.1 mm | 13.1 mm | 8.41 mm | 12.7 mm | 15.4 mm | 11.1 mm | 15.1 mm | 22.7 mm | zone of inhibition at 25 µg/mL [21]: 12.8 mm; zone of inhibition at 50 µg/mL [22]: 15.9 mm; zone of inhibition at 100 µg/mL [23]: 19.3 mm; zone of inhibition at 25 µg/mL [24]: 13.4 mm; zone of inhibition at 50 µg/mL [25]: 17.9 mm; zone of inhibition at 100 µg/mL [26]: 21.4 mm; zone of inhibition at 25 µg/mL [27]: 11.2 mm; zone of inhibition at 50 µg/mL [28]: 14 mm; zone of inhibition at 100 µg/mL [29]: 19.4 mm |
